Results: ChEMBL document CHEMBL3526138, “Excretion and metabolism of milnacipran in humans after oral administration of milnacipran hydrochloride” (Drug Metab Dispos, 2012)

Legend:
[1] = Drug excretion in human feces at 100 mg, po up to 72 hrs by liquid scintillation counting analysis; assay type: ADME, organism-based; conditions: in vivo
Procedure, shortened: (§1)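 Feces pooled into 24-h collections to 120 h after oral 100 mg [14C] dose, frozen -80°C, homogenised in water. Triplicate weighed aliquots combusted in sample oxidizer, counted by LSC 5 min. Excreted amount = concentration × sample weight, expressed as % of dosed radioactivity and summed cumulatively per subject.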

[2] = Drug excretion in human urine at 100 mg, po up to 24 hrs by liquid scintillation counting analysis; assay type: ADME, organism-based; conditions: in vivo
Procedure, shortened: (§2)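 Urine pooled at 0-4, 4-8, 8-12, 12-24 h, then daily intervals to 120 h after single oral 100 mg [14C] milnacipran hydrochloride; frozen -80°C and counted by LSC. Excreted amount = concentration × volume, given as % of dosed radioactivity, summed cumulatively per subject.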

[3] = test system: Homo sapiens; experiment: Total drug excretion in human at 100 mg, po up to 12 hrs by liquid scintillation counting analysis; assay type: ADME, organism-based; conditions: in vivo
Procedure, shortened: (§3)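 Mass balance after single oral 100 mg [14C] dose to healthy males: cumulative urinary plus fecal radioactivity (LSC; feces combusted first) as % of dose per subject, urine and feces collected in timed intervals to 120 h.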

[4] = Drug excretion in human urine at 100 mg, po up to 12 hrs by liquid scintillation counting analysis; assay type: ADME, organism-based; conditions: in vivo; procedure, shortened: as §2
[5] = Drug excretion in human feces at 100 mg, po up to 144 hrs by liquid scintillation counting analysis; assay type: ADME, organism-based; conditions: in vivo
[6] = test system: Homo sapiens; experiment: AUC (0 to infinity) in human assessed as radioactivity at 100 mg, po by liquid scintillation counting analysis; assay type: ADME, organism-based, Plasma; design: dose 100 mg, route oral, time infinity; conditions: in vivo
Procedure, shortened: (§4)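 Healthy males given single oral [14C] milnacipran hydrochloride (100 μCi; 1 μCi/mg) after breakfast. Blood drawn into chilled K3EDTA tubes pre-dose to 120 h, plasma spun ≥2,500 g 10 min 4°C and frozen -80°C. Radioactivity counted by LSC for 5 min, converted to ng equivalent/mL via specific activity. Parameters by non-compartmental analysis; subjects without emesis.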

[7] = test system: Homo sapiens; experiment: Total drug excretion in human at 100 mg, po up to 8 hrs by liquid scintillation counting analysis; assay type: ADME, organism-based; conditions: in vivo; procedure, shortened: as §3
[8] = Drug excretion in human feces at 100 mg, po up to 96 hrs by liquid scintillation counting analysis; assay type: ADME, organism-based; conditions: in vivo; procedure, shortened: as §1
[9] = Drug excretion in mouse urine at 100 mg/kg, po; assay type: ADME, organism-based; design: dose 100 mg/kg, route oral; conditions: read-out: Drug excretion
[10] = test system: Homo sapiens; experiment: Total drug excretion in human at 100 mg, po up to 24 hrs by liquid scintillation counting analysis; assay type: ADME, organism-based; conditions: in vivo; procedure, shortened: as §3
[11] = test system: Homo sapiens; experiment: Total drug excretion in human at 100 mg, po up to 48 hrs by liquid scintillation counting analysis; assay type: ADME, organism-based; conditions: in vivo; procedure, shortened: as §3
[12] = Drug excretion in human feces at 100 mg, po up to 120 hrs by liquid scintillation counting analysis; assay type: ADME, organism-based; conditions: in vivo; procedure, shortened: as §1
[13] = Drug excretion in human urine at 100 mg, po up to 8 hrs by liquid scintillation counting analysis; assay type: ADME, organism-based; conditions: in vivo; procedure, shortened: as §2
[14] = Drug excretion in human urine at 100 mg, po up to 96 hrs by liquid scintillation counting analysis; assay type: ADME, organism-based; conditions: in vivo; procedure, shortened: as §2
[15] = Drug excretion in human urine at 100 mg, po up to 4 hrs by liquid scintillation counting analysis; assay type: ADME, organism-based; conditions: in vivo; procedure, shortened: as §2
[16] = test system: Homo sapiens; experiment: Total drug excretion in human at 100 mg, po up to 4 hrs by liquid scintillation counting analysis; assay type: ADME, organism-based; conditions: in vivo; procedure, shortened: as §3
[17] = test system: Homo sapiens; experiment: Total drug excretion in human at 100 mg, po up to 72 hrs by liquid scintillation counting analysis; assay type: ADME, organism-based; conditions: in vivo; procedure, shortened: as §3
[18] = Drug excretion in human urine at 100 mg, po up to 144 hrs by liquid scintillation counting analysis; assay type: ADME, organism-based; conditions: in vivo
[19] = Drug excretion in human urine at 100 mg, po up to 48 hrs by liquid scintillation counting analysis; assay type: ADME, organism-based; conditions: in vivo; procedure, shortened: as §2
[20] = Drug excretion in monkey urine at 60 mg/kg, po; assay type: ADME, organism-based, Macaca mulatta; design: dose 60 mg/kg, route oral; conditions: rhesus monkey, read-out: Drug excretion
[21] = Drug excretion in human feces at 100 mg, po up to 24 hrs by liquid scintillation counting analysis; assay type: ADME, organism-based; conditions: in vivo; procedure, shortened: as §1
[22] = test system: Homo sapiens; experiment: Total drug excretion in human at 100 mg, po up to 96 hrs by liquid scintillation counting analysis; assay type: ADME, organism-based; conditions: in vivo; procedure, shortened: as §3
[23] = test system: Homo sapiens; experiment: AUC (0 to t) in human assessed as radioactivity at 100 mg, po by liquid scintillation counting analysis; assay type: ADME, organism-based, Plasma; conditions: in vivo; procedure, shortened: as §4
[24] = test system: Homo sapiens; experiment: Total drug excretion in human at 100 mg, po up to 120 hrs by liquid scintillation counting analysis; assay type: ADME, organism-based; conditions: in vivo; procedure, shortened: as §3
[25] = test system: Homo sapiens; experiment: Half life in human assessed as radioactivity at 100 mg, po by liquid scintillation counting analysis; assay type: ADME, organism-based; conditions: in vivo; procedure, shortened: as §4
[26] = Drug excretion in human feces at 100 mg, po up to 48 hrs by liquid scintillation counting analysis; assay type: ADME, organism-based; conditions: in vivo; procedure, shortened: as §1
[27] = Drug excretion in human urine at 100 mg, po up to 120 hrs by liquid scintillation counting analysis; assay type: ADME, organism-based; conditions: in vivo; procedure, shortened: as §2
[28] = test system: Homo sapiens; experiment: Total drug excretion in human at 100 mg, po up to 144 hrs by liquid scintillation counting analysis; assay type: ADME, organism-based; conditions: in vivo
[29] = test system: Plasma; experiment: Drug recovery in human plasma at 100 mg, po by HPLC analysis; assay type: ADME, organism-based; conditions: in vivo
Procedure, shortened: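 Pooled plasma extracted for metabolite profiling; recovery of radioactivity through sample processing and through Phenyl-Hexyl HPLC column (0.5-min fractions counted by LSC) expressed as % of plasma or sample radioactivity.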

[30] = Drug excretion in rat urine at 100 mg/kg, po; assay type: ADME, organism-based; design: dose 100 mg/kg, route oral; conditions: read-out: Drug excretion
[31] = test system: Homo sapiens; experiment: Cmax in human assessed as radioactivity at 100 mg, po by liquid scintillation counting analysis; assay type: ADME, organism-based; design: dose 100 mg, route oral; conditions: in vivo; procedure, shortened: as §4
[32] = Drug excretion in human urine at 100 mg, po up to 72 hrs by liquid scintillation counting analysis; assay type: ADME, organism-based; conditions: in vivo; procedure, shortened: as §2
[33] = test system: Homo sapiens; experiment: Tmax in human assessed as radioactivity at 100 mg, po by liquid scintillation counting analysis; assay type: ADME, organism-based; conditions: in vivo; procedure, shortened: as §4

Compound: CCN(CC)[14C](=O)C1(c2ccccc2)CC1CN.Cl (stereo not drawn)
- Drug excretion [1]: 3.27%
- Drug excretion [2]: 79.4%
- Drug excretion [3]: 60.8%
- Drug excretion [4]: 60.8%
- Drug excretion [5]: 3.65%
- AUC [6]: 7325.3 ng.Eq.hr/ml
- Drug excretion [7]: 48.5%
- Drug excretion [8]: 3.62%
- dose excreted [9]: 63%
- Drug excretion [10]: 79.6%
- Drug excretion [11]: 92.2%
- Drug excretion [12]: 3.65%
- Drug excretion [13]: 48.5%
- Drug excretion [14]: 92.8%
- Drug excretion [15]: 24.8%
- Drug excretion [16]: 24.8%
- Drug excretion [17]: 95.4%
- Drug excretion [18]: 93.3%
- Drug excretion [19]: 89.3%
- dose excreted [20]: 40%
- Drug excretion [21]: 0.407%
- Drug excretion [22]: 96.5%
- AUCt [23]: 6446.3 ng.Eq.hr/ml
- Drug excretion [24]: 96.8%
- t1/2 [25]: 7.7 h
- Drug excretion [26]: 2.83%
- Drug excretion [27]: 93.1%
- Drug excretion [28]: 96.9%
- Drug recovery [29]: 99.1%
- dose excreted [30]: 63%
- Cmax [31]: 679 ng.Eq/ml
- Drug excretion [32]: 92.1%
- Tmax [33]: 4.3 h
